# Rows were chosen to be rich in hits. Some 4.5% of all compounds tested hit in one or more screens of this group.
# MrgX1 antag: blocks BAM8-22 activation of human MrgX1 receptor; MRGX1-HEK293 calcium flux, Fluo-4, BAM8-22 antagonism; active compounds read low; B-score at 10 µM; hit rate 1.3% among 310,000; AID 588676;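 active means calcium-response B-score plate-corrected more than 3 library SD below zero, starting fluorescence within 5 deviations, no agonist response on first addition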;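 further: peak minus trough fluorescence over baseline after final BAM8-22 challenge near maximal dose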
# Target sequence (Q96LB2 whole entry, looked up): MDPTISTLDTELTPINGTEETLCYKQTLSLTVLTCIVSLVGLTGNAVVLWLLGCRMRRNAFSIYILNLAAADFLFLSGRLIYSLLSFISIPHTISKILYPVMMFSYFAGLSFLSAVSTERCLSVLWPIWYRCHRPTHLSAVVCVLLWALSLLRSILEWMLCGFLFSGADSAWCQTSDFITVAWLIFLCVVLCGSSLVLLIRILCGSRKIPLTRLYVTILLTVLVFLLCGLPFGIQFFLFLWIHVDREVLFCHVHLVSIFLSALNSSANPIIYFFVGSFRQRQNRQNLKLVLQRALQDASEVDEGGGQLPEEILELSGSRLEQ
# RGS4 block: inhibitors of human RGS4. HEK293 M3R/RGS4 inducible, Fluo-4 calcium flux; active compounds read high; triggered by carbachol at its EC20. B-score at 10 µM. hit rate 0.45% among 310,000. AID 463165;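 active means B-score, a plate-corrected calcium signal, over three deviations above library mean, with baseline fluorescence within five deviations of library mean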;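 further: RGS4 expression induced by doxycycline in cells with stable M3 receptor; B-score is computed from the integrated fluorescence ratio over baseline after carbachol; higher B-score means a larger calcium signal and so more RGS4 inhibition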
# RGS4 act: RGS4 potentiation or activation. HEK293 M3R/inducible RGS4, carbachol calcium flux Fluo4; active compounds read low. B-score at 10 µM. hit rate 0.92% among 310,000. AID 463111;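 active means B-score of the integrated calcium signal more than 4 SD below the library mean, with starting fluorescence not abnormally high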;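 further: negative B-score means reduced calcium response which marks RGS4 activation or potentiation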
#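 Material: M3R-expressing HEK293 line, RGS4 induced by doxycycline | Schedule: Overnight RGS4 induction, 30 min dye load 37 °C, 20 min compound RT | Measured by: Fluo4 fluorescence kinetic imaging of calcium | Read-out: Integrated calcium ratio converted to B score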
# PHOSPHO1 block: blocks human PHOSPHO1 phosphatase activity | Q8TCT1 | recombinant PHOSPHO1, absorbance phosphatase assay | inhibition, % at 13.3 µM | hit rate 1.1% among 290,000; in the data active means inhibition above about 60%
# MrgX1 ag: human MrgX1 receptor agonism, primary screen; Q96LB2; AID 588627; B-score at 10 µM; hit rate 0.44% among 310,000; MrgX1-HEK293 cells, Fluo-4 calcium fluorescence, agonist mode; active compounds read high;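 active means calcium response B-score plate-corrected fluorescence ratio at least 3 library SD, with starting fluorescence B-score inside 5 SD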
#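 Assay system: MrgX1-expressing HEK293 cells / Amount: fifteen thousand cells per well / Doses: test compound in the initial addition of three / Timing: cells plated overnight, dye loaded 0.5 h 37 °C, 0.5 h room temperature / Technique: kinetic calcium dye fluorescence, Fluo-4 NW / Control set: positive and negative controls per plate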
# MrgX1 PAM: allosterically activates human MrgX1 receptor signaling | MrgX1-HEK293, Fluo-4 calcium flux, FDSS; active compounds read high | Q96LB2 | hit rate 0.63% among 310,000 | AID 588675 | B-score at 10 µM;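 active means plate-corrected calcium response at least 3 library SD above typical, normal starting fluorescence, not activating the receptor alone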;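 further: compound read alongside a low EC10 to EC30 dose of BAM8-22 agonist; peak minus trough fluorescence over baseline measured at the second addition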
# The depositor's hits bear a star; i = inactive.
SMILES,MrgX1 antag,RGS4 block,RGS4 act,PHOSPHO1 block,MrgX1 ag,MrgX1 PAM
CCC(=O)Nc1cccc(C2=NOC3(C2)C[C@@H](C(N)=O)N(C(=O)c2ccccc2C(=O)c2ccccc2)C3)c1 (stereo partly drawn),-8*,i,i,31,i,i
CS(=O)(=O)N(CC(=O)Nc1cccc([N+](=O)[O-])c1)c1ccccc1,i,i,i,39,i,i
CNC(=O)/C(C#N)=C/c1ccc(-c2ccc(OC)cc2[N+](=O)[O-])o1,-5.2*,i,i,18,i,i
Cc1ccc(C(c2sc3nc(C)nn3c2O)N2CCN(c3ccccc3F)CC2)cc1 (stereo not drawn),-5.2*,i,i,18,i,i
Cc1ccc(NNC(=O)Nc2ccc(Cl)cc2)nn1,i,i,i,3,i,i
Cc1cc(C)nc(OC(=O)c2c(Cl)cc(Cl)cc2Cl)n1,i,i,i,29,i,i
COc1ccc(C2=NN(C(=O)c3cccs3)C(O)(C(F)(F)F)C2)cc1 (stereo not drawn),i,i,i,-16,i,i
COc1ccc(C(=O)/C=C/c2ccc(N3CCCCC3)c([N+](=O)[O-])c2)cc1,i,i,i,-19,i,i
C=CCN1C(=O)N/C(=C/c2ccc(N3CCOCC3)o2)C1=O,-5.1*,i,i,7,i,i
CCCCc1nc2ccccc2c(=O)n1NC(=O)c1c(O)c2ccccc2n(C)c1=O,-5.8*,i,i,-12,i,i
CN1CCC(OC(=O)c2cc3cc(Cl)cc(Cl)c3oc2=O)CC1,i,i,i,61*,i,i
COc1ccc(-c2nc(CSCC(=O)NCc3ccco3)c(C)o2)cc1,-5.4*,i,i,24,i,i
O=C(/C=C\Nc1ccccc1Br)c1ccc2c(c1)OCO2,i,i,i,4,i,i
CC1(C)CC(=O)c2sc(NS(=O)(=O)c3ccc([N+](=O)[O-])cc3)nc2C1,i,i,i,41,i,8*
CN(C)c1ccc(NC(=O)CSc2nc(N)c(C(=O)Nc3ccc(N(C)C)cc3)s2)cc1,i,i,i,2,i,i
CCOc1ccc(Br)cc1/C(C)=N\NC1=NCCN1,i,i,-7*,10,i,i
O=C(NC1CCCC1)C(c1cccs1)N(C(=O)c1csnn1)c1ccccc1F (stereo not drawn),i,i,i,14,i,i
CN1CCc2c(sc3c2C(=O)NC(c2ccco2)N3)C1 (stereo not drawn),i,i,i,9,27*,i
O=C(CSc1nnc(SCC(=O)c2ccco2)s1)c1ccco1,i,i,i,33,i,i
COCCNC(=O)C1CCCN(S(=O)(=O)c2cccc3nsnc23)C1 (stereo not drawn),i,i,i,10,i,i
CCN(CC)c1ccc(NC(=O)OC)cc1,i,i,i,31,i,i
COc1ccc(NC(=O)CN2C(=O)COc3ccc(S(=O)(=O)N4CCCCCC4)cc32)cc1,i,i,i,64*,i,i
Cc1ccc(C(=O)CC(=O)c2ccccc2)cc1,i,i,i,18,i,i
CCCSC1=C(C#N)C(c2cccs2)CC(=O)N1 (stereo not drawn),i,i,i,36,i,i
N/C(=N\OC(=O)c1cccs1)C1(c2ccc(Cl)cc2Cl)CC1,i,i,i,43,i,14*
O=C1NC(=S)N/C1=C/c1cc([N+](=O)[O-])ccc1O,i,i,i,82*,i,12*
Cn1cc(Cl)c(-c2n[nH]c(=S)n2-c2ccc(F)cc2)n1,i,i,i,3,i,i
CN(C)S(=O)(=O)N1CCC(Oc2cccc(C(=O)NCCC3=CCCCC3)c2)CC1,-4.5*,i,i,13,i,i
CCN(CC(=O)Nc1c(F)cccc1F)C(=O)c1ccc(N2CCCCC2)c([N+](=O)[O-])c1,-4.6*,i,i,15,i,i
CCCN(CC(=O)Nc1ccccc1OC)C(=O)Cc1ccccc1F,i,i,i,18,i,i
